Screens from PubChem.
Diaph act CS: activates diaphorase or chemically reduces, flagging diaphorase assay artifacts | 190,000 compounds, 0.005% hits | activation factor at 20 µM | Diaphorase/resazurin coupled assay, resorufin fluorescence, 16 min; active compounds read high; 1 = vehicle wells, 0 = NADH-free wells;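 active = diaphorase activity raised at least twofold by the compound at 20 µM; inactive = activation factor below 2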
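Material: Purified diaphorase enzyme from Clostridium kluyveri | Buffer or medium: 50 mM HEPES pH 7.4 with 4.542 mM MgCl2, 0.005% Tween 20 | Times: 16 min enzyme reaction, ambient temperature | Signal: Red resorufin fluorescence at 544/590 nm excitation/emission | Measure: Increased resorufin signal from activators or reducing compounds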
L major viab: Leishmania major promastigote growth inhibition; Leishmania major promastigotes, resazurin fluorescence viability; inhibition, % at 10 µM; 200,000 compounds, 9% hits;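 also: promastigotes grown with compound for 44 hours at 28 °C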
G6PDH CS: counter-screen for G6PDH assay hits: L. mesenteroides G6PDH inhibition; Purified L. mesenteroides G6PDH, diaphorase/resazurin coupled fluorescence, 45 min; inhibition, % at 5 µM; 200,000 compounds, 0.12% hits; AID 1020
PfGluPho inh: PfG6PD (Plasmodium falciparum) enzyme inhibition; PfGluPho enzyme, NADPH resazurin-diaphorase fluorescence; inhibition, % at 20 µM; 350,000 compounds, 0.78% hits; AID 504690;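 active = inhibition reaching at least a set limit at 20 µM in the primary screen, cut at about 59% in these data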
Redox H2O2 prof: compounds producing H2O2 with reducing agent – biochemical, NIH compound library profiling, artefact control for MLSCN library redox annotation, primary screen | DTT-dependent redox cycling H2O2, phenol red/HRP absorbance; 100% = 100 µM peroxide control, 0% = buffer | activation, % at 10 µM | 200,000 compounds, 0.03% hits | AID 878;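 active = activation of at least 50% relative to the plate's high and low controls in the primary single-dose screen; inactive = activation below 50%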;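 also: compound incubated with DTT at 0.8 mM final as the reducing agent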
Diaphorase inh: inhibits diaphorase or chemically oxidizes, flagging diaphorase assay artifacts | diaphorase resazurin-to-resorufin fluorescence, NADH, 16 min; bacterial (C. kluyveri) enzyme, not human | inhibition, % at 20 µM | 190,000 compounds, 0.69% hits;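 active = primary screen inhibition at 20 µM above a set limit, cut at about 50% in these data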
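Test system: diaphorase enzyme from Clostridium kluyveri; amount: diaphorase at 0.14 U/mL in enzyme working solution; detection: fluorescence of resorufin formed from resazurin, Ex 544/Em 590 nm; times: reaction incubation of 16 min at room temperature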
Of the large screens only hits and unclear results are named; the others gave an inactive call. Only a selection was taken, and hits are over-represented in it overall. Rule as the data show it, unless noted: active = inhibition above about 50%; inactive = the rest.

CC(=O)N1CC(=O)N=C1SCC(=O)Nc1nc(C)c(-c2ccccc2)s1	L major viab 96
O=C1c2ccccc2C(=O)N1CCCCN(C(=O)c1cccc([N+](=O)[O-])c1)c1ccc(Cl)cc1	L major viab 54
Cc1csc(=O)n1CCC(=O)O	none
Cn1cnnc1SCc1ccc(-c2ccc(Br)cc2)o1	none
C=CCOC(=O)C1=C(C)NC(SCC)=C(C#N)C1c1ccc(Cl)cc1 (stereo not drawn)	L major viab 100
CCN(CC)CCCNc1nc2ccccc2c2nc(-c3ccncc3)nn12	none (no result: Diaph act CS, L major viab, G6PDH CS, Redox H2O2 prof, Diaphorase inh)
Cc1ccc(S(=O)(=O)[N-]c2nc3ccccc3nc2-n2cc[n+](CCC(C)C)c2)cc1	L major viab 99
Cc1ccc(C)c(Cn2c(O)c(N=NC(=S)Nc3ccccc3F)c3ccccc32)c1	L major viab 96
COc1cccc(/C=N/NC(=O)CSc2ccccc2C)c1O	L major viab 97.9
O=[N+]([O-])c1ccc(Sc2nnnn2-c2ccccc2)nc1	L major viab 82
Cc1cc(C)cc(NC(=S)NCCN(C2CCCCC2)C2CCCC2)c1	L major viab 63
CCCCCCN1C=C/C(=C\C=C(C#N)C#N)c2ccccc21	none
CC1=NNC(=O)/C1=C\c1cn(-c2ccccc2)nc1-c1ccc(F)cc1	L major viab 100.4
COc1ccc(CCN2CC(C(=O)N3CCSCC3)CCC2=O)cc1 (stereo not drawn)	none (no result: Diaph act CS, L major viab, G6PDH CS, Redox H2O2 prof, Diaphorase inh)
CCN1CCN(CC(=O)Nc2sc3c(c2C#N)CCC(C)C3)CC1 (stereo not drawn)	L major viab 100
C[C@@H]1CN([C@@H](C)CO)C(=O)c2cc(NC(=O)Nc3ccccc3)ccc2O[C@H]1CN(C)C(=O)Nc1cccc2ccccc12	none (no result: Diaph act CS, L major viab, G6PDH CS, Redox H2O2 prof, Diaphorase inh)
CC(C)[C@H](NC(=O)[C@@H]1Cc2c([nH]c3ccccc23)C2c3ccccc3C(=O)N21)C(=O)NCC1CCCO1 (stereo partly drawn)	none (no result: Diaph act CS, L major viab, G6PDH CS, Redox H2O2 prof, Diaphorase inh)
COc1cccc2cc(-c3ccnc(=S)[nH]3)oc12	Diaphorase inh 57.5 (no result: PfGluPho inh)
COc1ccccc1N1CC(O)=C(c2nc3ccccc3c(=O)[nH]2)C1=N	L major viab 99
CCCC(C)C(=O)Nc1ncc(S(=O)(=O)c2ccc([N+](=O)[O-])cc2)s1 (stereo not drawn)	none (no result: Diaph act CS, L major viab, G6PDH CS, Redox H2O2 prof, Diaphorase inh)
Cc1cc(C)cc(-n2nnc(C(=O)NCc3ccccc3Cl)c2N)c1	none
CCOC(=O)Cn1c(=O)oc2cc(S(=O)(=O)N3CCCc4ccccc43)ccc21	L major viab 81.2
CCCC(C(=O)NC1CCCC1)N(Cc1ccc(F)cc1)C(=O)c1snc(C(N)=O)c1N (stereo not drawn)	none (no result: Diaph act CS, L major viab, G6PDH CS, Redox H2O2 prof, Diaphorase inh)
CC(C)c1onc(C(=O)NCc2ccccc2)c1[N+](=O)[O-]	none
COc1ccc(S(=O)(=O)N2CCc3ccccc32)cc1C(=O)NC1(C)CCS(=O)(=O)C1 (stereo not drawn)	none (no result: Diaph act CS, L major viab, G6PDH CS, Redox H2O2 prof, Diaphorase inh)
C1=C(CCNc2ncnc3c2[nH]c2ccccc23)CCCC1	L major viab 97.8
O=C(NCCc1c[nH]c2ccccc12)C(=O)NCC(c1ccco1)N1CCN(c2ccccc2F)CC1 (stereo not drawn)	L major viab 75.6
OCCN1CCN(CC(O)COc2ccc(C34CC5CC(CC(C5)C3)C4)cc2)CC1 (stereo not drawn)	L major viab 100
COc1cccc(C(=O)N2CCN(C3CCN(Cc4ccccc4)CC3)CC2)c1	L major viab 89.8 (no result: PfGluPho inh)
CN1CCN(CC(=O)N(C)c2nc(-c3ccccc3)cs2)CC1	L major viab 93.8
CCOC(=O)C1CCCN(C(=O)c2cc(-c3ccncc3)nc3ccccc23)C1 (stereo not drawn)	none (no result: Diaph act CS, L major viab, G6PDH CS, Redox H2O2 prof, Diaphorase inh)
COc1ccc(NC(=O)CSc2nc3ccccc3n2-c2ccccc2)c([N+](=O)[O-])c1	L major viab 70
COc1ccccc1C(=O)N1CCN(C2CCN(Cc3ccccc3)CC2)CC1	L major viab 91.2
CC(NC(=O)C1CCCN1S(=O)(=O)c1ccccc1)c1ccccc1 (stereo not drawn)	none (no result: Diaph act CS, L major viab, G6PDH CS, Redox H2O2 prof, Diaphorase inh)
CCCn1c(SCc2cc(=O)[nH]c3ccccc23)nc2c1c(=O)n(C)c(=O)n2C	none (no result: L major viab, Redox H2O2 prof)
CCCCCCCCCCCCCCCC(O)C(N)CO (stereo not drawn)	Diaph act CS 2.3, L major viab 100
O=C1CN(c2nnnn2-c2ccccc2)CCN1	none
CCn1ncc(Br)c1C(=O)Nc1ccc(F)c([N+](=O)[O-])c1	none
O=C(Nc1ccc(Cl)c(Cl)c1)N1CCSCC1	L major viab 74.0
O=C(N/N=C/c1c(O)ccc2ccccc12)c1cccc(C(F)(F)F)c1	L major viab 97.4
O=C(O)COc1ccc(/C=C/C(=O)c2ccc(C3CCCCC3)cc2)cc1	none (no result: Diaph act CS, L major viab, G6PDH CS, Redox H2O2 prof, Diaphorase inh)
COCCn1c(=NC(=O)c2ccc(S(=O)(=O)N3CCc4ccccc4C3)cc2)sc2cc(S(N)(=O)=O)ccc21	L major viab 99
O=S(=O)(Cc1ccccc1)N1CCN(Cc2ccc3c(c2)OCO3)CC1	L major viab 91.6
Cc1cc(=O)c(C(=O)Nc2ccc(N3CCOCC3)cc2N2CCOCC2)nn1-c1ccccc1Cl	none (no result: Diaph act CS, L major viab, G6PDH CS, Redox H2O2 prof, Diaphorase inh)
O=C(COc1ccc2ccccc2c1)NNC(=O)Cc1ccccc1	none
CCCn1c(=O)c2ccccc2n2c(SCc3cc(=O)oc4ccc5ccccc5c34)nnc12	L major viab 62
CC1CCCN(Cc2cnc(Cl)s2)C1 (stereo not drawn)	none
Cc1ccc(OCC(=O)NCC(=O)Nc2ccc(F)cc2)c([N+](=O)[O-])n1	L major viab 50
CC(C)CC(=O)NC(=S)Nc1ccc(S(=O)(=O)Nc2nccs2)cc1	L major viab 55
O=C(CSc1ccc2nnc(-c3ccncc3)n2n1)N1CCc2ccccc21	none (no result: L major viab, PfGluPho inh, Redox H2O2 prof)
CCN(CC)S(=O)(=O)c1ccc(Cl)c(NC(=O)COC(=O)c2nc3nc(C)cc(C)n3n2)c1	none (no result: Diaph act CS, L major viab, G6PDH CS, Redox H2O2 prof, Diaphorase inh)
Cc1ccc(/C=N/N2CCN(Cc3ccccc3)CC2)s1	none
CCO[C@H]1OC(C(=O)N2CCN(Cc3ccc4c(c3)OCO4)CC2)=C[C@@H](c2ccc3c(c2)OCO3)[C@@H]1CCCO	none
O=C(N/N=C/c1ccc(OC(=O)c2cccs2)cc1)c1ccccn1	none (no result: Diaph act CS, L major viab, G6PDH CS, Redox H2O2 prof, Diaphorase inh)
Cc1ccc(CN2CCN(/N=C/c3ccc(C)s3)CC2)cc1	L major viab 68
Cc1ccc(-n2c(SCc3cn4ccsc4n3)nc3ccccc3c2=O)cc1	L major viab 85.0
Cc1nc(NC(=O)CN2CCOCC2)sc1-c1ccccc1	L major viab 51
O=C(NCCCNC(=O)c1cnccn1)c1cccc(Cl)c1	none (no result: Diaph act CS, L major viab, G6PDH CS, Redox H2O2 prof, Diaphorase inh)
CCN(CC)C(=O)C1=C(C)N(CCCOC)C(=O)C(CC(=O)NC2CCCCC2)C1 (stereo not drawn)	none (no result: Diaph act CS, L major viab, G6PDH CS, Redox H2O2 prof, Diaphorase inh)
Cc1cccc(/C=N/NC(=O)c2cc(-c3cccnc3)nc3ccccc23)c1	none
O=[N+]([O-])c1cccc2c(N3CCCC3)ccnc12	L major viab 88
Cc1cc(S(=O)(=O)NCc2ccccc2)ccc1OCC(=O)Nc1cccc([N+](=O)[O-])c1	L major viab 99
CCCCc1cn([C@@H](CCCCNC(=O)OC(C)(C)C)C(=O)N2CCN(C(=O)OC(C)(C)C)CC2)nn1	none
Fc1cccc(/C=N/Nc2ncnc3nc[nH]c23)c1	none
CN(c1ccccc1)S(=O)(=O)c1ccc(Cl)c(C(=O)Nc2nc3ccccc3[nH]2)c1	L major viab 99
O=C(/C=C/c1ccc(N2CCCCC2)c([N+](=O)[O-])c1)c1ccc(S(=O)(=O)N2CCCC2)cc1	L major viab 100
CCOC(=O)C1(CCOc2ccccc2)CCN(Cc2cccc(OCCO)c2)CC1	none (no result: Diaph act CS, L major viab, G6PDH CS, Redox H2O2 prof, Diaphorase inh)
COCc1cc(C)c(C#N)c(=S)[nH]1	PfGluPho inh 70
O=C(NCc1ccco1)C(c1ccco1)N(C(=O)Cn1nnc2ccccc21)c1ccc2c(c1)CCC2 (stereo not drawn)	L major viab 91.2 (no result: Diaph act CS, G6PDH CS, Diaphorase inh)
